High-throughput results (PubChem BioAssay)
RanGTP-Imp inh: disruptors of Ran-importin-beta complex formation – biochemical, FRET, CFP-Ran, YFP-importin-beta, homogeneous, primary screen. cell-free CFP-Ran/YFP-importin-beta FRET ratio. inhibition, % (test concentration not listed). hit rate 1.1% among 300,000. AID 2216;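 active = more than half of the replicate wells show a fall in the fluorescence ratio signal beyond about 16%, limit read from the data, passing the limit was not always enough; inconclusive = exactly half of the replicate wells pass the set limit; inactive = fewer than half of replicates pass the limit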
Hck-Nef inh: inhibitors of human Hck kinase activated by Nef. hit rate 0.68% among 220,000. inhibition, % at 20 µM. Recombinant Hck-YEEI plus Nef, Z-Lyte FRET kinase assay. P08631;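 active = Hck-Nef kinase inhibition above about 50%, limit read from the data; inactive = inhibition below that limit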
Runt-SMMHC FRET: inhibitors of human RUNX1 Runt domain binding to CBFb-SMMHC. hit rate 0.74% among 220,000. inhibition, % at 20 µM. AID 1434. Cerulean-Runt/Venus-CBFb-SMMHC FRET ratio 530/480, 1 h;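 active = mean inhibition across duplicate retests at 20 µM reaching about 50%, limit read from the data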;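 note: inhibitors lower the FRET ratio by blocking Runt binding to CBFb-SMMHC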
Runt-CBFb FRET: Runt domain-CBFb interaction inhibition; Q01196+Q13951; Cerulean-Runt/Venus-CBFb FRET ratio 530/480, 1 h; inhibition, % at 20 µM; hit rate 0.46% among 220,000; AID 1496;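 active = inhibition over about 50% at 20 µM in the single-dose screen, limit read from the data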
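Measured by: fluorescence energy transfer, 422 nm excitation, 530/480 nm emission; Assay system: Cerulean-Runt domain; Medium: Tris pH 7.5 buffer with BSA; Measure: loss of energy transfer signal; Controls: 5 µM unlabeled CBFb as full-inhibition high control; Incubation: protein complex preformed 1 h, compound exposure 1 h, room temperature, dark.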
Hck-Nef confirm: Hck-Nef kinase inhibition, confirmation. hit rate 28% among 1,300. Recombinant Hck-YEEI:Nef, Z-Lyte FRET kinase assay. calls only at 10 µM. shares compounds with Hck-Nef inh. AID 463188;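 active = average inhibition of at least 50%, with Z-scores no higher than 3 in both the phospho-tyrosine peptide and fluorescence counterscreens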
Of the large screens only hits and unclear results are named; the others gave an inactive call (follow-up assays come after a bar, where shown). This is a sample that favours compounds with a hit; in the whole collection about 1.8% have one here.

COc1ccccc1NC(=O)CNC(=O)c1ccccc1	none
COc1ccc(-n2nc(C(=O)Nc3ccc(OC)c(OC)c3)c3c4ccccc4n(C)c3c2=O)cc1	Hck-Nef inh 89.4 | Hck-Nef confirm active
COc1cc(/C=C2\SC(=O)N(Cc3ccc(Cl)cc3)C2=O)cc([N+](=O)[O-])c1O	Hck-Nef inh 51.0 (no result: RanGTP-Imp inh) | Hck-Nef confirm inactive
COCCN=c1scc(-c2ccco2)n1/N=C/c1ccc(O)c(O)c1O	Hck-Nef inh 59.4 (no result: RanGTP-Imp inh) | Hck-Nef confirm active
COc1cc(/C=C2/C(=N)N3C(c4ccccc4)=CSC3=NC2=O)ccc1OCC(=O)O	Hck-Nef inh 79.0 | Hck-Nef confirm active
CC1CCN(C(=O)CN(c2ccc3c(c2)OCCO3)S(=O)(=O)c2ccccc2)CC1	none (no result: Hck-Nef inh, Runt-SMMHC FRET, Runt-CBFb FRET)
Cc1ccc2c(c1)N(CC(=O)NCCCN1CCN(C)CC1)C(=O)CO2	none (no result: Hck-Nef inh, Runt-SMMHC FRET, Runt-CBFb FRET)
CC(C)c1nn2c(N)c(/C=C3\C=Nc4ccccc43)c(=O)nc2s1	RanGTP-Imp inh inconclusive
